The full list was thinned out, with hits kept by preference.
INS-1E ATP HTS = rescue of cytokine-induced death in INS-1E beta cells; INS-1E cytokine-induced death, ATP luminescence, 48 h; normalised: neutral wells 0, positive control 100; protection from cytokine-induced ATP loss, % at 10 µM; hit rate 0.1% among 20,000; AID 488910;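 active means mean replicate protection from cytokine-induced ATP loss at least 50% and at least 75% of replicates each reaching 50%; inconclusive means meets only one of the two criteria, mean or replicate share; inactive means fails both the mean and replicate share criteria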
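Assay system – rat INS-1E insulinoma cell line · Quantity – 8000 cells per well · Buffer or medium – RPMI without phenol red, 5% FBS · Schedule – 48 h co-treatment, 10 min post-lysis read · Technique – luminescent ATP assay (CellTiter-Glo)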
A1 apoptosis 2 = A1 inhibition read as caspase activation | MEF A1-2A-BIM cells, caspase-Glo luminescence, 3 h; percent of clofoctol response, DMSO zero | caspase activation, % (no concentration beside the values) | 24,000 tested, under 10 active | AID 2465; in the data active means caspase activation above about 5.9%; inconclusive means no clear call, values can overlap the other calls; inactive means below about 2.2%
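Material: A1-2A-BIM-expressing MEF cells. Buffer or medium: RPMI-1640 plus 10% FBS. Incubation: cells settled overnight, compound exposure 3 h at 37 °C, 5% CO2. Signal: Caspase-Glo 3/7 luminescence, 1 h at room temperature.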
T cruzi intra = intracellular Trypanosoma cruzi inhibition; AID 651903; activity score (inhibition), % at 5.01 µM; hit rate 4.9% among 22,000; intracellular Trypanosoma cruzi in host cells, plate reader; in the data active means activity score above about 55%; inconclusive means no clear call, values can overlap the other calls;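 further: parasites and compound incubated about four days before reading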
Large screens that a line does not name were inactive.

COC(=O)CCCCCCC(=O)N/N=C/[C@@H](O)[C@@H](O)[C@H](O)[C@H](O)CO	none
C[C@H]1CN([C@@H](C)CO)C(=O)c2cc(NC(=O)Nc3ccc(C(F)(F)F)cc3)ccc2O[C@@H]1CN(C)CC1CCCCC1	none
Cc1cccc(CN(C)C[C@@H]2Oc3ncc(-c4cccc(C(F)(F)F)c4)cc3C(=O)N([C@H](C)CO)C[C@@H]2C)c1	T cruzi intra 63 (no result: INS-1E ATP HTS, A1 apoptosis 2)
O=c1[nH]c(=O)c2cc(Br)ccc2[nH]1	none (no result: INS-1E ATP HTS, T cruzi intra)
Cc1noc(C)c1NC(=O)Nc1cccc2c1O[C@@H](CN(C)Cc1ccc(-c3ccccc3)cc1)[C@@H](C)CN([C@@H](C)CO)C2=O	none
C[C@@H]1CN([C@H](C)CO)C(=O)c2cccc(NC(=O)Nc3ccc4c(c3)OCO4)c2O[C@@H]1CN(C)Cc1ccc(Cl)c(Cl)c1	none (no result: A1 apoptosis 2)
C[C@@H]1CN([C@H](C)CO)C(=O)Cc2cc(NC(=O)Nc3ccccc3)ccc2O[C@H]1CN(C)Cc1ccc2c(c1)OCO2	none
Cc1noc(C)c1S(=O)(=O)Nc1ccc2c(c1)CC(=O)N([C@H](C)CO)C[C@H](C)[C@H](CN(C)Cc1ccc(Oc3ccccc3)cc1)O2	none (no result: T cruzi intra)
O=C(O)CCCCCC(=O)N=NC=C1C=CN(O)C=C1	none
C[C@H](CO)N1C[C@H](C)[C@H](CN(C)S(=O)(=O)c2cccc(F)c2)Oc2ncc(C#Cc3ccc(F)cc3)cc2C1=O	T cruzi intra 64 (no result: A1 apoptosis 2)
C[C@@H]1CN([C@@H](C)CO)C(=O)c2cccc(NC(=O)Nc3ccc(F)cc3)c2O[C@@H]1CN(C)Cc1ccc(C(=O)Nc2ccccc2N)cc1	T cruzi intra 69.8
O=C(N/N=C/c1ccc(-c2cccc(Cl)c2)o1)c1ccccc1O	none
O=C1O[C@@H](c2ccccc2)[C@@H](c2ccccc2)N2[C@@H](c3ccc(OCCO)cc3)[C@]3(C(=O)Nc4ccc(C#CCCO)cc43)[C@@H](C(=O)NC[C@H](O)c3ccccc3)[C@H]12	none (no result: INS-1E ATP HTS, T cruzi intra)
CCCN(C)C[C@@H]1Oc2ncc(-c3cc4ccccc4o3)cc2C(=O)N([C@H](C)CO)C[C@@H]1C	T cruzi intra inconclusive (no result: INS-1E ATP HTS)
O=C(CCCCCCC(=O)Nc1ccccc1O)N/N=C/c1ccc(O)c(O)c1O	none (no result: A1 apoptosis 2)
O=C1O[C@@H](c2ccccc2)[C@@H](c2ccccc2)N2[C@@H](c3ccc(O)cc3)[C@]3(C(=O)Nc4ccc(C#CCCO)cc43)[C@@H](C(=O)O)[C@H]12	none (no result: INS-1E ATP HTS, T cruzi intra)
C[C@@H]1CN([C@H](C)CO)C(=O)c2cc(NS(=O)(=O)c3ccccc3)ccc2O[C@@H]1CN(C)S(C)(=O)=O	none (no result: A1 apoptosis 2)
Cc1ccc(S(=O)(=O)N(C)C[C@@H]2Oc3ncc(C#Cc4ccc(F)cc4)cc3C(=O)N([C@H](C)CO)C[C@@H]2C)cc1	T cruzi intra 59 (no result: INS-1E ATP HTS, A1 apoptosis 2)
C[C@@H]1CN([C@@H](C)CO)C(=O)Cc2cc(NS(=O)(=O)c3ccc(Cl)cc3)ccc2O[C@@H]1CN(C)Cc1ccc(Cl)c(Cl)c1	T cruzi intra 61
C[C@H](CO)N1C[C@H](C)[C@H](CN(C)Cc2ccc(-c3ccccc3)cc2)Oc2c(NC(=O)c3ccncc3)cccc2C1=O	T cruzi intra 68
C[C@H](CO)N1C[C@H](C)[C@@H](CN(C)Cc2ccc(Cl)c(Cl)c2)OCCCC[C@H](C)Oc2ccc(NS(=O)(=O)c3cn(C)cn3)cc2C1=O	none (no result: INS-1E ATP HTS, T cruzi intra)
C[C@H](CO)N1C[C@H](C)[C@@H](CN(C)Cc2ccncc2)Oc2ccc(NC(=O)Nc3ccc(C(F)(F)F)cc3)cc2CC1=O	none (no result: INS-1E ATP HTS, T cruzi intra)
COc1ccc(CN(C)C[C@@H]2Oc3c(NC(=O)c4ccncc4)cccc3C(=O)N([C@@H](C)CO)C[C@H]2C)cc1	T cruzi intra 79
O=C(NO)c1ccc(C(=O)N/N=C/c2cccs2)cc1	none
O=C(O)CCCCCCC(=O)NN=C1CCCCCCC1	none
C[C@H](CO)N1C[C@H](C)[C@H](CN(C)C(=O)NC2CCCC2)Oc2ncc(-c3cc4ccccc4o3)cc2C1=O	none (no result: INS-1E ATP HTS)
O=C(O)CCCCCCC(=O)NN=C1CCCC1	none
COc1ccc(CN(C)C[C@H]2Oc3c(NC(=O)c4ccncc4)cccc3C(=O)N([C@@H](C)CO)C[C@@H]2C)cc1	T cruzi intra 83
C[C@H]1CN([C@@H](C)CO)C(=O)Cc2cc(NC(=O)Nc3cccc4ccccc34)ccc2O[C@@H]1CN(C)Cc1ccc(Cl)c(Cl)c1	T cruzi intra 60 (no result: A1 apoptosis 2)
C[C@H](CO)N1C[C@H](C)[C@H](CN(C)S(=O)(=O)c2ccc(C#N)cc2)Oc2ncc(C#Cc3ccccc3)cc2C1=O	none (no result: INS-1E ATP HTS)

From PubChem
